Test results from ChEMBL document CHEMBL2010770, “Dimeric 3,5-bis(benzylidene)-4-piperidones: a novel cluster of tumour-selective cytotoxins possessing multidrug-resistant properties” (Eur J Med Chem, 2012).
Activity calls are given as the source filed them. The calls are words filed in the database; no cut-off is given here.

Legend:
[1] = Cytotoxicity against human HPLF cells after 48 hrs; assay type: cell-based
Summary of the method: (§1)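 Cells were exposed to a dose range for 48 h, following a literature method. CC50 was read from the dose–response curve.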

COLO 205 = experiment: Cytotoxicity against human COLO205 cells; assay type: functional, cell-based
Summary of the method: (§2)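 Human colon cancer and leukaemia line panel. Compounds tested from 10^-4 to 10^-8 M, and IC50 values determined.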

HCC 2998 = experiment: Cytotoxicity against human HCC2998 cells; assay type: functional, cell-based; summary of the method: as §2
HCT-116 = experiment: Cytotoxicity against human HCT116 cells; assay type: functional, cell-based; summary of the method: as §2
HCT-15 = experiment: Cytotoxicity against human HCT15 cells; assay type: functional, cell-based; summary of the method: as §2
HT-29 = experiment: Cytotoxicity against human HT-29 cells; assay type: functional, cell-based; summary of the method: as §2
KM12 = experiment: Cytotoxicity against human KM12 cells; assay type: functional, cell-based; summary of the method: as §2
SW-620 = experiment: Cytotoxicity against human SW620 cells; assay type: functional, cell-based; summary of the method: as §2
HL-60(TB) = experiment: Cytotoxicity against human HL-60(TB) cells; assay type: functional, cell-based; summary of the method: as §2
K562 = experiment: Cytotoxicity against human K562 cells; assay type: functional, cell-based; summary of the method: as §2
RPMI-8226 = experiment: Cytotoxicity against human RPMI8226 cells; assay type: functional, cell-based; summary of the method: as §2
[2] = biological target: T1, ATP-dependent translocase ABCB1 (Homo sapiens, UniProt P08183); experiment: Inhibition of human MDR1-mediated multidrug resistant in mouse L5178Y cells at 4 uM treated 10 mins before rhodamine 123 challenge measured after 20 mins relative to control; assay type: cell-based
Summary of the method: (§3)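 Compounds in DMSO were added at room temperature to mdr1-transfected and parental L5178Y cells. After 10 min, rhodamine 123 was added, followed by 20 min at 37 °C. Cellular rhodamine fluorescence was measured and expressed as fluorescence activity ratio (FAR); FAR >1 indicates MDR reversal.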

[3] = biological target: T1, ATP-dependent translocase ABCB1; experiment: Inhibition of human MDR1-mediated multidrug resistant in mouse L5178Y cells at 40 uM treated 10 mins before rhodamine 123 challenge measured after 20 mins relative to control; assay type: cell-based; summary of the method: as §3
MOLT-4 = experiment: Growth inhibition of human Molt4/C8 cells; assay type: functional, cell-based
CCRF-CEM = experiment: Growth inhibition of human CEM cells; assay type: functional, cell-based
L1210 = experiment: Growth inhibition of mouse L1210 cells; assay type: functional, cell-based
HSC-2 [4] = experiment: Cytotoxicity against human HSC2 cells after 48 hrs; assay type: functional; conditions: HSC-2, 48 h
Summary of the method: (§4)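 Human HSC-2, HSC-3, HSC-4 squamous carcinoma and HL-60 promyelocytic leukaemia cells incubated with compound for 48 h. CC50, the concentration killing 50% of cells, read from a dose–response curve.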

HSC-2 [5] = experiment: Selectivity index, ratio of CC50 for human normal cells to CC50 for human HSC2 cells; assay type: functional
HSC-3 [6] = experiment: Cytotoxicity against human HSC3 cells after 48 hrs; assay type: functional; conditions: HSC-3, 48 h; summary of the method: as §4
HSC-3 [7] = experiment: Selectivity index, ratio of CC50 for human normal cells to CC50 for human HSC3 cells; assay type: functional
HSC-4 [8] = experiment: Cytotoxicity against human HSC4 cells after 48 hrs; assay type: functional; conditions: HSC-4, 48 h; summary of the method: as §4
HSC-4 [9] = experiment: Selectivity index, ratio of CC50 for human normal cells to CC50 for human HSC4 cells; assay type: functional
HL-60 [10] = experiment: Cytotoxicity against human HL60 cells after 48 hrs; assay type: functional; conditions: HL-60, 48 h; summary of the method: as §4
HL-60 [11] = experiment: Selectivity index, ratio of CC50 for human normal cells to CC50 for human HL60 cells; assay type: functional
[12] = Cytotoxicity against human HGF cells after 48 hrs; assay type: cell-based; summary of the method: as §1

T1 sequence (P08183 whole entry): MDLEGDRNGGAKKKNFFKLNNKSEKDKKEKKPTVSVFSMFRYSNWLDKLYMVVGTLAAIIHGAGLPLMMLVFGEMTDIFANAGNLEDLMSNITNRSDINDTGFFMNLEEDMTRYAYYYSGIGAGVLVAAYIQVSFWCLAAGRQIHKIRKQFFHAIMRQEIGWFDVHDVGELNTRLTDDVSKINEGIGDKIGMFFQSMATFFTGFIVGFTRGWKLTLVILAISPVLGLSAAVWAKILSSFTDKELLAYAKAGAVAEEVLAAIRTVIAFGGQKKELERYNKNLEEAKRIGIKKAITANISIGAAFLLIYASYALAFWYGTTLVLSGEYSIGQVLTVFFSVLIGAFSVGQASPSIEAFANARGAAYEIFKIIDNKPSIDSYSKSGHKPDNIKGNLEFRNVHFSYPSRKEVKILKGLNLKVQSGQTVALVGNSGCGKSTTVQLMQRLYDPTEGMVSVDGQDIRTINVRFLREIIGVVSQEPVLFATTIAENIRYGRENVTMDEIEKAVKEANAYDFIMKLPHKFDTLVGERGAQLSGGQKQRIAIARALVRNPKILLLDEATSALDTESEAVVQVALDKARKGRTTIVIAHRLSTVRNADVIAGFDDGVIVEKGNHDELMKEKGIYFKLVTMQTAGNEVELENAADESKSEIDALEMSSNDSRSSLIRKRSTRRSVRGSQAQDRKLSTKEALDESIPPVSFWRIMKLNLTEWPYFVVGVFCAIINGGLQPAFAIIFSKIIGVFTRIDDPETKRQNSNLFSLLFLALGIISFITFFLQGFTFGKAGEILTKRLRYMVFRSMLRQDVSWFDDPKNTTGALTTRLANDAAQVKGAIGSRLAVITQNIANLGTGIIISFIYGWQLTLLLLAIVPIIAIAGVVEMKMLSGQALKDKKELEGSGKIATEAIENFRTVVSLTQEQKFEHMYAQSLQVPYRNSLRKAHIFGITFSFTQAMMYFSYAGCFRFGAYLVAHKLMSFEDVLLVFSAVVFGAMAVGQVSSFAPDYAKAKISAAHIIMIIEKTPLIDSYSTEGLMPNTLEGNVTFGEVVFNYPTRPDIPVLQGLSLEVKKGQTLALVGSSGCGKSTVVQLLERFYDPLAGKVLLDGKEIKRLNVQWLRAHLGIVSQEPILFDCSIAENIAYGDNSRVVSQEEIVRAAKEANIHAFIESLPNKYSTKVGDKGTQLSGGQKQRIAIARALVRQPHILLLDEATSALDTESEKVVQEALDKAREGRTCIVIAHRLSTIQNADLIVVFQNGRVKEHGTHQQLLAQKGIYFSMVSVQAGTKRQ

| Compound | CC50 at 48 h [1] [µM] | IC50 (COLO 205) [nM] | IC50 (HCT-116) [nM] | IC50 (HCT-15) [nM] | IC50 (SW-620) [nM] | IC50 (HL-60(TB)) [µM] | Ratio [2] | Ratio [3] | growth inhibition (GI) (MOLT-4) | growth inhibition (GI) (CCRF-CEM) | growth inhibition (GI) (L1210) | CC50 (HSC-2 [4]) [nM] | Ratio (HSC-2 [5]) | CC50 (HSC-3 [6]) [nM] | Ratio (HSC-3 [7]) | CC50 (HSC-4 [8]) [nM] | Ratio (HSC-4 [9]) | CC50 (HL-60 [10]) [nM] | Ratio (HL-60 [11]) | CC50 at 48 h [12] [µM] | further results |
| --- | --- | --- | --- | --- | --- | --- | --- | --- | --- | --- | --- | --- | --- | --- | --- | --- | --- | --- | --- | --- | --- |
| O=C1/C(=C/c2ccccc2)CN(C(=O)/C=C/C(=O)N2C/C(=C\c3ccccc3)C(=O)/C(=C/c3ccccc3)C2)C/C1=C\c1ccccc1 | 22 | 560 | 130 | 830 | 220 | 0.45 | 37.2 | 52.9 | Active | Active | Active | 78 | 191 | 620 | 24 | 580 | 25.7 | 1200 | 12.4 | 17 | IC50 (HCC 2998): 220 nM; IC50 (HT-29): 250 nM; IC50 (KM12): 210 nM; IC50 (K562): 320 nM; IC50 (RPMI-8226): 50 nM |
| O=c1[nH]cc(F)c(=O)[nH]1 [FLUOROURACIL] |  |  |  |  | 380000 | > 2510 |  |  |  |  |  |  |  |  |  |  |  |  |  |  |  |
| O=C1/C(=C/c2ccccc2)CN(C(=O)CCCC(=O)N2C/C(=C\c3ccccc3)C(=O)/C(=C/c3ccccc3)C2)C/C1=C\c1ccccc1 | 3.9 |  |  |  |  |  | 50.2 | 73.4 | Active | Active | Active | 71 | 34.8 | 170 | 14.5 | 190 | 13 | 390 | 6.33 | 2.9 |  |
| O=C1/C(=C/c2ccccc2)CN(C(=O)CCCCCCC(=O)N2C/C(=C\c3ccccc3)C(=O)/C(=C/c3ccccc3)C2)C/C1=C\c1ccccc1 | 17 |  |  |  |  |  | 49.2 | 55.7 | Active | Active | Active | 170 | 61.2 | 210 | 49.5 | 620 | 16.8 | 1300 | 8 | 13 |  |
| O=C1/C(=C/c2ccccc2)CN(C(=O)C#CC(=O)N2C/C(=C\c3ccccc3)C(=O)/C(=C/c3ccccc3)C2)C/C1=C\c1ccccc1 | 13 | 250 | 120 | 390 | 200 | 0.25 | 42 | 45.7 | Active | Active | Active | 190 | 41.4 | 490 | 16.1 | 930 | 8.46 | 870 | 9.05 | 8.5 | IC50 (HCC 2998): 410 nM; IC50 (HT-29): 200 nM; IC50 (KM12): 280 nM; IC50 (K562): 300 nM; IC50 (RPMI-8226): 80 nM |
| O=C1/C(=C/c2ccccc2)CN(C(=O)C(=O)N2C/C(=C\c3ccccc3)C(=O)/C(=C/c3ccccc3)C2)C/C1=C\c1ccccc1 | 5.3 | 360 | 30 | 300 | 70 | 0.2 | 19.3 | 41.1 | Active | Active | Active | 85 | 38.4 | 150 | 21.7 | 200 | 16.3 | 110 | 29.6 | 3.8 | IC50 (HCC 2998): 190 nM; IC50 (HT-29): 170 nM; IC50 (KM12): 40 nM; IC50 (K562): 200 nM; IC50 (RPMI-8226): 250 nM |
| N[C@@H](Cc1ccc(N(CCCl)CCCl)cc1)C(=O)O [MELPHALAN] |  |  |  |  |  |  |  |  |  |  |  | 8700 | 24.1 | 25000 | 8.4 | 32000 | 6.56 | 1400 | 150 |  |  |
| O=C1/C(=C/c2ccccc2)CN(C(=O)c2cccc(C(=O)N3C/C(=C\c4ccccc4)C(=O)/C(=C/c4ccccc4)C3)c2)C/C1=C\c1ccccc1 | 46 | 2400 | 200 | 1700 | 360 | 2.04 | 38.9 | 61.3 | Active | Active | Active | 3200 | 11.3 | 6300 | 5.76 | 8000 | 4.54 | 6600 | 5.5 | 42 | IC50 (HT-29): 550 nM; IC50 (KM12): 350 nM; IC50 (K562): 1550 nM; IC50 (RPMI-8226): 730 nM |
| O=C1/C(=C/c2ccccc2)CN(C(=O)/C=C/C=C/C(=O)N2C/C(=C\c3ccccc3)C(=O)/C(=C/c3ccccc3)C2)C/C1=C\c1ccccc1 | 47 |  |  |  |  |  | 48.6 | 44.3 | Active | Active | Active | 2600 | 13.5 | 8500 | 4.12 | 6400 | 5.47 | 7400 | 4.73 | 39 |  |
